Laboratory results as given in ChEMBL document CHEMBL5058577, “EUbOPEN Chemogenomics Library 2 (Multiplex)” (2022).

Test system: Fibroblast
Assay: Multiplex assay against human fibroblast
Type: toxicity, cell-based
Outline: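 Cells were classed with CellPathfinder machine-learning gating, first as Hoechst high-intensity objects or normal cells, then (normal cells) as healthy, pyknosed or fragmented nuclei, and finally (pyknosed cells) as mitotic or apoptotic. Staining of live cells at seeding used Hoechst33342, BioTracker Green Microtubule Cytoskeleton Dye, MitoTracker Red and Annexin V Alexa Fluor 680, with imaging on a CQ1 microscope at 37°C and 5% CO2 after compound addition. Tubulin, mitochondrial-mass and membrane-permeability phenotypes are per cents of healthy-nucleus cells.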

[1] = 12 h, 1 µM, compound concentration 1 uM, replicate 1
[2] = 12 h, 1 µM, compound concentration 1 uM, replicate 2
[3] = 12 h, 10 µM, compound concentration 10 uM, replicate 1
[4] = 12 h, 10 µM, compound concentration 10 uM, replicate 2
[5] = 24 h, 1 µM, compound concentration 1 uM, replicate 1
[6] = 24 h, 1 µM, compound concentration 1 uM, replicate 2
[7] = 24 h, 10 µM, compound concentration 10 uM, replicate 1
[8] = 24 h, 10 µM, compound concentration 10 uM, replicate 2
[9] = 48 h, 1 µM, compound concentration 1 uM, replicate 1
[10] = 48 h, 1 µM, compound concentration 1 uM, replicate 2
[11] = 48 h, 10 µM, compound concentration 10 uM, replicate 1
[12] = 48 h, 10 µM, compound concentration 10 uM, replicate 2

## COc1ccc2c(c1)C(C(=O)N(Cc1ccc(N(C)C)cc1)c1ccc(C(C)C)cc1)CCC2.Cl (configuration not stated)
[1]
  Population Apoptotic (%): 57%
  Population Fragmented Nuclei (%): 15%
  Population Healthy Nuclei (%): 72%
  Population Hoechst High Intensity Objects (%): 1%
  Population Membrane Permeable-Phenotype (%): 1%
  Population Mitochondria Different-Phenotype (%): 7%
  Population Mitotic Cells (%): 42%
  Population Normal (%): 98%
  Population Pyknosed Nuclei (%): 11%
  Population Tubulin-Different-Phenotype (%): 22%
  Total Cell Count: 163
[2]
  Population Apoptotic (%): 45%
  Population Fragmented Nuclei (%): 20%
  Population Healthy Nuclei (%): 55%
  Population Hoechst High Intensity Objects (%): 5%
  Population Membrane Permeable-Phenotype (%): 5%
  Population Mitochondria Different-Phenotype (%): 15%
  Population Mitotic Cells (%): 54%
  Population Normal (%): 94%
  Population Pyknosed Nuclei (%): 23%
  Population Tubulin-Different-Phenotype (%): 57%
  Total Cell Count: 138
[3]
  Population Apoptotic (%): 58%
  Population Fragmented Nuclei (%): 17%
  Population Healthy Nuclei (%): 69%
  Population Hoechst High Intensity Objects (%): 1%
  Population Membrane Permeable-Phenotype (%): 0%
  Population Mitochondria Different-Phenotype (%): 12%
  Population Mitotic Cells (%): 41%
  Population Normal (%): 98%
  Population Pyknosed Nuclei (%): 13%
  Population Tubulin-Different-Phenotype (%): 67%
  Total Cell Count: 181
[4]
  Population Apoptotic (%): 53%
  Population Fragmented Nuclei (%): 38%
  Population Healthy Nuclei (%): 51%
  Population Hoechst High Intensity Objects (%): 2%
  Population Membrane Permeable-Phenotype (%): 6%
  Population Mitochondria Different-Phenotype (%): 14%
  Population Mitotic Cells (%): 46%
  Population Normal (%): 97%
  Population Pyknosed Nuclei (%): 10%
  Population Tubulin-Different-Phenotype (%): 77%
  Total Cell Count: 148
[5]
  Population Apoptotic (%): 55%
  Population Fragmented Nuclei (%): 11%
  Population Healthy Nuclei (%): 77%
  Population Hoechst High Intensity Objects (%): 1%
  Population Membrane Permeable-Phenotype (%): 0%
  Population Mitochondria Different-Phenotype (%): 5%
  Population Mitotic Cells (%): 44%
  Population Normal (%): 98%
  Population Pyknosed Nuclei (%): 11%
  Population Tubulin-Different-Phenotype (%): 25%
  Total Cell Count: 156
[6]
  Population Fragmented Nuclei (%): 19%
  Population Healthy Nuclei (%): 59%
  Population Hoechst High Intensity Objects (%): 3%
  Population Membrane Permeable-Phenotype (%): 2%
  Population Mitochondria Different-Phenotype (%): 11%
  Population Normal (%): 96%
  Population Pyknosed Nuclei (%): 20%
  Population Tubulin-Different-Phenotype (%): 41%
  Total Cell Count: 136
[7]
  Population Apoptotic (%): 50%
  Population Fragmented Nuclei (%): 17%
  Population Healthy Nuclei (%): 72%
  Population Hoechst High Intensity Objects (%): 3%
  Population Membrane Permeable-Phenotype (%): 0%
  Population Mitochondria Different-Phenotype (%): 15%
  Population Mitotic Cells (%): 50%
  Population Normal (%): 96%
  Population Pyknosed Nuclei (%): 10%
  Population Tubulin-Different-Phenotype (%): 63%
  Total Cell Count: 180
[8]
  Population Apoptotic (%): 42%
  Population Fragmented Nuclei (%): 39%
  Population Healthy Nuclei (%): 55%
  Population Hoechst High Intensity Objects (%): 2%
  Population Membrane Permeable-Phenotype (%): 2%
  Population Mitochondria Different-Phenotype (%): 12%
  Population Mitotic Cells (%): 57%
  Population Normal (%): 97%
  Population Pyknosed Nuclei (%): 4%
  Population Tubulin-Different-Phenotype (%): 85%
  Total Cell Count: 148
[9]
  Population Apoptotic (%): 66%
  Population Fragmented Nuclei (%): 17%
  Population Healthy Nuclei (%): 75%
  Population Hoechst High Intensity Objects (%): 1%
  Population Membrane Permeable-Phenotype (%): 1%
  Population Mitochondria Different-Phenotype (%): 3%
  Population Mitotic Cells (%): 33%
  Population Normal (%): 98%
  Population Pyknosed Nuclei (%): 6%
  Population Tubulin-Different-Phenotype (%): 27%
  Total Cell Count: 180
[10]
  Population Apoptotic (%): 52%
  Population Fragmented Nuclei (%): 26%
  Population Healthy Nuclei (%): 61%
  Population Membrane Permeable-Phenotype (%): 5%
  Population Mitochondria Different-Phenotype (%): 13%
  Population Mitotic Cells (%): 47%
  Population Pyknosed Nuclei (%): 12%
  Population Tubulin-Different-Phenotype (%): 46%
  Total Cell Count: 152
[11]
  Population Apoptotic (%): 71%
  Population Fragmented Nuclei (%): 21%
  Population Healthy Nuclei (%): 71%
  Population Hoechst High Intensity Objects (%): 4%
  Population Membrane Permeable-Phenotype (%): 0%
  Population Mitochondria Different-Phenotype (%): 8%
  Population Mitotic Cells (%): 28%
  Population Normal (%): 95%
  Population Pyknosed Nuclei (%): 7%
  Population Tubulin-Different-Phenotype (%): 71%
  Total Cell Count: 203
[12]
  Population Apoptotic (%): 75%
  Population Fragmented Nuclei (%): 45%
  Population Healthy Nuclei (%): 52%
  Population Hoechst High Intensity Objects (%): 0%
  Population Membrane Permeable-Phenotype (%): 3%
  Population Mitotic Cells (%): 25%
  Population Normal (%): 99%
  Population Pyknosed Nuclei (%): 2%
  Population Tubulin-Different-Phenotype (%): 81%
  Total Cell Count: 174
